# Bioassay records as filed in PubChem BioAssay.
# In the library only some 2.2% were active in any assay of this set; here they are far more common.
# FXIIa inh: inhibitors of human coagulation factor XIIa; P00748; purified FXIIa, Boc-QGR-AMC fluorogenic substrate, 2 h; inhibition, % at 5 µM; 0.3% of 220,000 active; in the data active = inhibition above about 40%
# FXIa inh 1536: factor XIa (human) inhibition; purified FXIa, Boc-Glu-Ala-Arg-AMC fluorogenic substrate; P03951; inhibition, % at 5 µM; 0.14% of 220,000 active; AID 798;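 active = inhibition of at least 40%; inactive = inhibition below 40%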;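 note: fluorescence of freed AMC excited at 355 nm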
# Target sequence (P03951 19-387 limits assumed): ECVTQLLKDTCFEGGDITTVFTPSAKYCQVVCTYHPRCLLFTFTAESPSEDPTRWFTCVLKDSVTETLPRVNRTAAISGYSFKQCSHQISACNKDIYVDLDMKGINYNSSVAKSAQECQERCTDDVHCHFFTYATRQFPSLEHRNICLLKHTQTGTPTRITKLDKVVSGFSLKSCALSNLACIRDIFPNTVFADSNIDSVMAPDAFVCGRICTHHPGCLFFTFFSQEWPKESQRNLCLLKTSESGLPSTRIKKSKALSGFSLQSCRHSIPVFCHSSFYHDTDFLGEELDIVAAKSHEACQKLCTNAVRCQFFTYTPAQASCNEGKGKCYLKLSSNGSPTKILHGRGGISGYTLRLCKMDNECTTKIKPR
# Target sequence (P03951 388-625 limits assumed): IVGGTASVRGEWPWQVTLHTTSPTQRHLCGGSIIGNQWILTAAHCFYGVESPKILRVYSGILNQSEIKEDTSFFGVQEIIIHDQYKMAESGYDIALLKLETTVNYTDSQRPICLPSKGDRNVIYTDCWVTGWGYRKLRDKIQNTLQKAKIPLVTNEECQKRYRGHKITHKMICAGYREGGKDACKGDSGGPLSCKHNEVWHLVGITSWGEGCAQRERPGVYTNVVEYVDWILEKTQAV
# Thrombin inh: inhibitors of human thrombin | P00734 | alpha-thrombin, Boc-VPR-AMC fluorogenic substrate cleavage | inhibition, % at 5 µM | 0.26% of 220,000 active | AID 1046;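 active = inhibition at or above 40%; inactive = inhibition below 40%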
#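 Assay system: human alpha-thrombin enzyme. Reagent: Boc-VPR-AMC substrate, 15 µM final. Compound dosing: one concentration per compound, 5 µM, with 0.2% DMSO. Incubation: room-temperature reaction. Technique: AMC fluorescence, 355/460 nm. Measure: % inhibition relative to enzyme controls and enzyme-free blanks.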
# hK5 inh: inhibitors of human kallikrein 5. Q9Y337. recombinant hK5, fluorogenic AMC substrate cleavage. inhibition, % at 5 µM. 0.59% of 210,000 active. AID 873;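 active = inhibition of 40% or more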
# Wee1 stabilizer: human Wee1 degradation inhibition, primary screen | P30291 | reporter increase, % at 5 µM | 1.2% of 220,000 active | HeLa Luc-Wee1K328M stability, luciferase luminescence; 100% = proteasome inhibitor MG132 effect;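 active = activation above the mean of all tested compounds plus 3 SD, set per screening run, cut at about 8.8% in these data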;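 note: cells exposed to compound for 20 h before luminescence read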
# Wee1 stab conf: confirmation of human Wee1 degradation inhibitors | shares compounds with Wee1 stabilizer | HeLa Luc-Wee1K328M degradation, luminescence; vehicle 0%, proteasome-blocked wells 100% | activation, % at 5 µM | 4% of 1,100 active | AID 1410; in the data active = activation above about 8.9%
# Hits are given with their value; . = inactive; / = not tested or not shown.
SMILES,FXIIa inh,FXIa inh 1536,Thrombin inh,hK5 inh,Wee1 stabilizer,Wee1 stab conf
Cc1cc(C)nc(/N=C(\NC(=O)C(C)(C)C)Nc2ccc(F)cc2)n1,.,.,.,.,.,/
Cc1nc(NNC(=O)c2ccc(Cl)cc2Cl)cc(-c2ccccc2)n1,.,.,.,.,11,.
CCOC(=O)c1sc(NC(=S)NC(=O)C2CC2)cc1C,.,.,.,.,.,/
Cc1cc(NC(=O)CSc2nnc(-c3c[nH]c4ccccc34)n2-c2ccc(F)cc2)no1,.,.,.,.,.,/
Cc1ccc(NC(=O)Cc2noc3ccccc23)c(C)c1,.,.,.,.,.,/
CCOCC(=O)Nc1nc(C)cc(C)n1,.,.,.,.,11,.
O=C(N/N=C1\CC(c2ccccc2)Oc2ccccc21)c1ccccn1 (stereo not given),.,.,.,.,.,/
FC(F)(F)c1cccc(Cc2noc(CN3CCCC(OCc4ccccn4)C3)n2)c1 (stereo not given),.,.,.,.,.,/
Cc1ccccc1OCc1nc2ccccc2c(=O)n1/N=C/c1cn[nH]c1-c1ccccc1,.,.,.,.,10.9,.
O=[N+]([O-])c1ccc(C(O)C23CN4CN(CN(C4)C2)C3)cc1 (stereo not given),.,.,.,.,.,/
CSc1nc(-c2ccccc2)nc(NC(C)=O)c1C(C)=O,.,.,.,.,.,/
COc1ccc(C(C)=O)cc1CSCCC#N,.,.,.,.,14.4,.
COc1cc(/C=N/n2cnnc2)ccc1OC(=O)c1ccncc1,.,.,.,.,.,/
O=C(NC1CCCCCC1)C1Cc2ccccc2CN1C(=O)c1ccco1 (stereo not given),.,.,.,.,21,.
N#Cc1c(C(F)(F)F)cc(C2CC2)[nH]c1=O,.,.,.,.,14.7,.
N/C(=N\OC(=O)c1cccc(Cl)c1)c1cccnc1,.,.,47,.,.,/
CC(C)[C@H](NC(=O)c1ccco1)C(=O)OCC(=O)N1CC(=O)Nc2ccccc21,.,.,.,.,14,.
O=C(/C(=C/O)N=Nc1ccccc1)c1cccs1,.,.,.,.,11.3,.
O=C(c1cc(=O)[nH]c2ccccc12)N1CCN(c2ccc([N+](=O)[O-])cc2)CC1,.,.,.,.,58.9,.
NC(N)=NCC(O)CN(c1ccccc1)c1ccccc1 (stereo not given),.,.,.,.,.,/
S=C(NC1CCCCC1)N1CCCCC1,.,.,.,.,.,/
CC(NC(=O)CCc1nnc(-c2ccccc2)o1)c1ccccc1 (stereo not given),.,.,.,.,.,/
Nc1c(C(=O)N/N=C/c2ccc(Cl)cc2)cnn1-c1ccccc1,.,.,.,.,.,/
CCCCOC(=O)CCc1c(C)[nH]c(=O)c(C#N)c1C,.,.,.,.,.,/
COc1ccc(OCc2nc(N)nc(Nc3ccccc3OC)n2)cc1,.,.,.,.,18,.
SMILES,FXIIa inh,FXIa inh 1536,Thrombin inh,hK5 inh,Wee1 stabilizer,Wee1 stab conf
O=C1NC2(CCCCC2)NN1c1ccccc1,.,.,48,.,.,/
COc1cc(-c2nc3ccccn3c2/N=C/c2ccccc2)ccc1O,.,.,.,.,67.5,.
CCN(CC)CCNC(=O)COc1ccc(Cl)cc1Cl,.,.,.,.,11.3,.
O=c1c2ccccc2nnn1CCO,.,.,.,/,.,/
CCC(=O)c1c(NCCc2ccccc2)cc(C)oc1=O,.,.,.,.,.,/
CCCCn1c(SCc2nc(N)nc(N3CCCCC3)n2)nc2c1c(=O)n(C)c(=O)n2C,.,.,.,.,.,/
Cc1ccccc1-n1cnnc1SCC(=O)Nc1cccnc1Cl,.,.,.,.,15,.
COc1cccc(/C=N/Nc2ccc(S(=O)(=O)O)cc2)c1O,.,.,.,.,18,.
Cc1ccc2c(c1)C1(C)C(C(C)(C)N2C=O)C1(Cl)Cl (stereo not given),.,.,.,.,.,/
CCN(CC)CCN(C(=O)c1ccc(CN2CCCCC2)o1)C(C(=O)NC1CCCCC1)c1ccc(F)cc1 (stereo not given),.,.,.,.,11,.
